TRPML3 ag: human TRPML3 channel agonists, primary screen, cell-based, HEK293 TRPML3-YFP, Fluo-8 calcium fluorescence, 3 µM; activation, % at 3 µM; Mucolipin-3 (Homo sapiens), Q8TDD5; 100% = the carbachol control signal; actives 0.29% (n = 220,000);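 active means activation above its plate's cutoff, the mean activation of the plate's test wells plus 3 SD, cut at about 12% in these data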;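 further: 0% = DMSO only wells and 100% = carbachol wells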
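Test system: TRPML3-YFP stable HEK293 cells. Doses: single point at 3 µM. Incubation: dye loading 1 h 37 °C then 30 min ambient, 125 s read. Signal: Fluo-8 calcium dye fluorescence, ex 470-495, em 515-575 nm. Measure: percent activation from peak-to-basal fluorescence ratio, scaled between DMSO and carbachol.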
TAAR1 antagonist: human TAAR1 antagonists, primary screen, Fluo-8 calcium fluorescence, CHO RD-HGA16 cells; actives 1.5% (n = 360,000); AID 624466, 2012; antagonist; inhibition, % at 3 µM; Trace amine-associated receptor 1 (Homo sapiens), Q96RJ0;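 active means inhibition above a per-plate cutoff, the mean inhibition of test compounds on that plate plus 3 SD, cut at about 49% in these data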;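 further: 0% = DMSO plus EC80 beta-PEA response and 100% = DMSO alone without agonist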
Target sequence (Q96RJ0 whole entry, looked up): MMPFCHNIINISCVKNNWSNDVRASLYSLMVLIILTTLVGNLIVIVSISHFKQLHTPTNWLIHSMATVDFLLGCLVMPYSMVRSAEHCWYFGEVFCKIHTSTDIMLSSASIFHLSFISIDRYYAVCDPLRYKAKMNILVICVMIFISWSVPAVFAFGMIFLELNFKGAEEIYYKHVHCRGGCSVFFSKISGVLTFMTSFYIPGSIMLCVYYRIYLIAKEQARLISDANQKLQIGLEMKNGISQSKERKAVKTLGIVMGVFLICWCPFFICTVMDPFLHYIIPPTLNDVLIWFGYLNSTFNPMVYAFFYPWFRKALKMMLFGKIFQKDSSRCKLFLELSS
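Test system: CHO RD-HGA16 cells bearing hTAAR1 | Reagent: β-PEA, EC80 | Compound dosing: 3 µM, single point | Schedule: Dye loading 75 min at 37 °C, then 30 min room temperature | Signal: Calcium fluorescence with Fluo-8 | Evaluation: Percent inhibition of PEA-evoked calcium signal, max/basal emission ratio | Control set: DMSO-only wells and EC80 β-PEA-stimulated wells | Repeats: Singlicate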
GPR7 antag: GPR7 receptor antagonists, primary screen, cell-based, fluorescence, single concentration | Neuropeptides B/W receptor type 1 (Homo sapiens), P48145 | GPR7-expressing cells, fluorescence antagonist assay | inhibition, % at 4.4 µM | actives 1.1% (n = 290,000) | AID 1861, 2009; in the data active means inhibition above about 16%, passing the limit was not always enough;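 further: cells stimulated with the agonist NPW; 0% = agonist with vehicle and 100% = vehicle without agonist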
Target sequence (P48145 whole entry, looked up): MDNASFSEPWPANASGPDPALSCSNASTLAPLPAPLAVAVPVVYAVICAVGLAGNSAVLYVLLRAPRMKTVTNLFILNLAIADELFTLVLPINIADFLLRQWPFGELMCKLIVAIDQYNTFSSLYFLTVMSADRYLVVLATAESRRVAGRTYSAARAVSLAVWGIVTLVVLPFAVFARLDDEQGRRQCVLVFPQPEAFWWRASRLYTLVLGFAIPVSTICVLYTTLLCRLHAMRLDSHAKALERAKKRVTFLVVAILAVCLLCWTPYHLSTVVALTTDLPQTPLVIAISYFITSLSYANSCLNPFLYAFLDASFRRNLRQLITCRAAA
zfTRPN1 agonist: zebrafish TRPN1 channel agonists, primary screen, cell-based, HEK293, calcium fluorescence. HEK293 zebrafish TRPN1-YFP, Fluo-8 calcium fluorescence; 100% = response to 87 µM carbachol. transient receptor potential cation channel N1 (TRPN1/NompC), Danio rerio. actives 0.18% (n = 220,000). activation, % at 3 µM;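 active means activation above its plate's cutoff, the mean activation of test wells on that plate plus 3 SD, cut at about 19% in these data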;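 further: 0% = DMSO alone and 100% = 87 µM carbachol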
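Control set: carbachol 87 µM as high control, DMSO as low control; system: HEK293 stable line with zebrafish TRPN1-YFP; read-out: % activation versus carbachol response; detection: intracellular calcium fluorescence with Fluo-8; doses: single test compound dose, 3 µM nominal, 0.3% DMSO; schedule: dye 1 h 37 °C plus 30 min RT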
TAAR1 ag: human TAAR1 agonists, primary screen, Fluo-8 calcium fluorescence, CHO RD-HGA16 cells. Trace amine-associated receptor 1 (Homo sapiens), Q96RJ0. vehicle wells 0%, saturating PEA agonist 100%. activation, % at 3 µM. actives 0.99% (n = 360,000);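 active means activation above the mean activation of all test compounds in the run plus 3 SD, cut at about 38% in these data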
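test system = CHO RD-HGA16 cells carrying human TAAR1 plus Gα16 | schedule = 17-24 h seeding, 75 min 37 °C dye, 30 min RT | compound dosing = 3 µM single concentration | control set = DMSO and PEA EC100 | replicates = n 1 | signal = Fluo-8 fluorescence, 5 s baseline then 140 s kinetic read | measure = percent activation vs PEA EC100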
LANA-H2A inh: blockers of LANA interaction with H2A/H2B – biochemical, FP readout, HTS, primary screen | actives 0.6% (n = 320,000) | AID 2629, 2010 | cell-free LANA-H2A/H2B peptide, fluorescence polarization | inhibition, % (concentration not given with the values) | Protein LANA1 (Human herpesvirus 8 type P (isolate GK18)), Q9QR71; in the data active means inhibition mostly above about 10%, no sharp cut-off; inactive means mostly below about 6.7%
Active calls of the source: *; · = not tested or not shown; + = active, no number; ! = not active in a repeat. Sampled rows, rich in hits. Any-hit rate of the full collection: about 3.4%.

SMILES | TRPML3 ag | TAAR1 antagonist | GPR7 antag | zfTRPN1 agonist | TAAR1 ag | LANA-H2A inh
COc1cc(C)nc(N2CCCC(C(=O)Nc3cccc(Cl)c3Cl)C2)n1 (stereo not given) | 0 | -4 | 16* | 1 | 4 | 1
CS(=O)(=O)N1CCN(c2ccccc2NC(=S)NC(=O)c2ccccc2[N+](=O)[O-])CC1 | 1 | 54* | -4 | 3 | 31 | 6
CC(=O)Nc1cccc(-c2nnc(-c3ccc(C)cc3)o2)c1 | · | -11 | -9 | · | 7 | 1
CC(=O)N1CCN(c2ccc(N3CCN(Cc4ccccc4)[C@H](C)C3)c(C)c2)[C@H](C)C1 | · | -11 | · | · | 2 | ·
O=C(COC(=O)C1CC2C=CC1C2)Nc1cccc(S(=O)(=O)N2CCCCCC2)c1 (stereo not given) | 5 | 68* | -9 | 13 | 8 | 4
O=C(Nc1ccccc1)c1ccccc1OCC(O)CN1C(=O)c2ccccc2S1(=O)=O (stereo not given) | -1 | 65* | -3 | 3 | 25 | -2
CC(C)=CCc1c(O)cc2oc3c(CC=C(C)C)c(O)c(O)c(CC=C(C)C)c3c(=O)c2c1O | · | 58* | · | · | 4 | 2
CN1OC[C@@H]2CN[C@H](c3ccc(N4CCCCC4)cc3)C[C@@H]21 | · | -14 | · | · | 1 | ·
CC(C)c1ccc(NC(=O)Nc2nc(C(C)N)cs2)cc1 (stereo not given) | · | 0 | · | · | 5 | ·
Cc1nc2ccc(NC(=O)[C@@H](NC(=O)c3c(F)cccc3F)C(C)C)cc2s1 | · | -4 | · | · | 6 | +
CSCCC(NC(=O)c1ccco1)C(=O)NCC1CCCO1 (stereo not given) | · | 11 | · | · | 10 | -4
CCC(C)Sc1cccc(-c2nc3cc(C)ccn3c2NCc2ccccc2)c1 (stereo not given) | · | 77*! | · | · | 6 | -7
CCCC(NCC(O)COc1ccc(-c2ccccc2)cc1)c1ccccc1 (stereo not given) | 1 | -6 | 19 | -1 | 40* | -3
CCc1ccc(N/C(N)=N/c2nc(CSc3ccccn3)cc(=O)[nH]2)cc1 | 1 | 55* | -1 | 2 | 8 | -4
COc1ccc2sc(NC(=O)NC(=O)c3c(Cl)cccc3Cl)nc2c1 | 0 | 0 | 20* | 0 | 4 | 1
O=C(NCc1cccnc1)c1cc(C2CCCCN2C(=O)CCCc2ccccc2)on1 (stereo not given) | · | -6 | · | · | 4 | ·
O=C(NCCOc1ccccc1)c1cc(C(=O)NCCOc2ccccc2)cc([N+](=O)[O-])c1 | 2 | 66* | 9 | 1 | 14 | 6
O=C(COC(=O)c1cccnc1Cl)Nc1ccc(N2CCCCC2)cc1 | · | 6 | · | · | 4 | +
O=C(COc1ccc(Cl)cc1)Nc1ncccn1 | 1 | 17 | -4 | -1 | 3 | 0
COc1ccc(C(=O)Nc2nc(CC(=O)NCCc3cccc(OC)c3)cs2)cc1 | · | 31 | · | · | 3 | 4
c1ccc2c(CCNc3ncnc4nc[nH]c34)cccc2c1 | 5 | 67* | 8 | 5 | 25 | -3
CCN(CC)c1ccc(/C=c2\sc3nc4ccccc4n3c2=O)c(O)c1 | 1 | 64* | -12 | 5 | 17 | ·
CN(CC(=O)Nc1ccc(Cl)cc1)C(=O)c1cccc(S(=O)(=O)N2CCN(Cc3ccccc3)CC2)c1 | · | 50* | · | · | 18 | 1
COc1ccc(CN2C(=O)c3ccccc3C2C(=O)NCCc2ccccc2)c(OC)c1 (stereo not given) | 0 | -5 | -7 | -1 | 1 | 3
CCC(Sc1nc2ccsc2c(=O)n1Cc1ccc(C(=O)O)cc1)C(=O)Nc1ccc(C)c(Cl)c1 (stereo not given) | · | 58* | -3 | · | 12 | 1
SMILES | TRPML3 ag | TAAR1 antagonist | GPR7 antag | zfTRPN1 agonist | TAAR1 ag | LANA-H2A inh
COc1cccc(CNCC(=O)NC(=O)NC2CCCC2)c1 | · | -6 | · | · | 0 | 2
O=C(COc1ccc(Cl)cc1)Nc1ncc([N+](=O)[O-])s1 | 20* | -19 | 8 | 30* | 3 | ·
C/C(=N\NC(=O)c1ccncc1)c1cc2ccccc2oc1=O | 1 | -1 | 6 | 0 | 3 | -2
CC1=C(C(=O)OCC(Cl)(Cl)Cl)N2C(=O)C(NC(=O)Cc3ccccc3)C2SC1 (stereo not given) | 5 | 61* | 23 | 14 | 25 | 7
O=C(O)Cc1ccc(O)c(F)c1 | 1 | -19 | -9 | 1 | 1 | 47*!
COc1cc(/C=C2\COC/C(=C\c3ccc(O)c(OC)c3)C2=O)ccc1O | -2 | 45 | -26 | -1 | 12 | -2
NC(Cc1ccccc1)c1csc(Nc2ccc(C(=O)c3ccccc3)cc2)n1 (stereo not given) | · | 27 | · | · | 54* | ·
N#Cc1c2n(c(=S)n(-c3ccccn3)c1=O)CCCCC2 | 1 | 3 | -14 | 2 | 2 | -5
Nc1nc2c(ncn2[C@@H]2O[C@H](C(=O)N[C@H](Cc3ccccc3)C(=O)NCc3ccc4c(c3)OCO4)[C@@H](O)[C@H]2O)c(=O)[nH]1 | · | -32 | · | · | 6 | ·
c1ccc2[nH]c(CCCCc3nc4ccccc4[nH]3)nc2c1 | · | -1 | -8 | · | 38* | -3
O=C(CC1SC(N2CCOCC2)=NC1=O)Nc1ccc(Cl)c(C(F)(F)F)c1 (stereo not given) | · | 11 | · | · | 12 | 22*
CCOc1ccccc1CNS(=O)(=O)c1ccc(-c2cnc(C3CC3)o2)cc1 | · | 58* | 1 | · | 4 | ·
Nc1cc(=O)[nH]c(N)n1 | · | -1 | · | · | 0 | 7
CN(c1ccccc1)S(=O)(=O)c1ccc(Cl)c(C(=O)OCC(=O)c2c(N)n(C)c(=O)n(C)c2=O)c1 | · | 61* | · | · | 12 | ·
C/C(=N/OC(=O)c1ccc(C)cc1)c1ccc(N2C(=O)C3CCCCC3C2=O)cc1 (stereo not given) | 1 | 66* | -10 | 1 | 17 | 5
COc1ccccc1NC(=O)Nc1nc(CC(=O)NCc2ccc(F)cc2)cs1 | · | 52* | · | · | 14 | 1
COc1ccc(CC(=O)N[C@@H]2c3cc(OC)c(OC)cc3C[C@H]2O)cc1 | · | 1 | · | · | 0 | ·
O=C(CNC(=O)c1nc[nH]c1C(=O)N1CCc2ccccc2C1)OCc1ccccc1 | · | 62* | -11 | · | 21 | 0
Cc1ccc(S(=O)(=O)CCC(=O)OCC(=O)NC(C)c2ccccc2)cc1 (stereo not given) | · | 12 | · | · | 1 | 183*
CCC(C)Sc1ccc(-c2nc3ccc(C)cn3c2NCc2ccccc2)cc1OC (stereo not given) | · | · | · | · | · | 1
Cc1nc(C(=O)Nc2ccccc2Cl)cc2c1[nH]c1ccccc12 | 0 | 8 | 10 | -1 | 5 | 8.3*
Cc1cc(C)c(NC(=O)CS)c(Cl)c1 | 1 | -16 | 9 | 0 | 1 | 18*

Compound activity as filed in PubChem BioAssay.
